Results as given in ChEMBL document CHEMBL1149637, “Design, synthesis, and evaluation of potential inhibitors of brassinin glucosyltransferase, a phytoalexin detoxifying enzyme from Sclerotinia sclerotiorum” (Bioorg Med Chem, 2007).
Activity calls are given as the source filed them. No cut-off for these calls is given here.

Tests used:
[1] = Metabolic stability assessed as half life in Sclerotina sclerotiorum; type: ADME, organism-based; conditions: sclerotinia sclerotiorum, Sclerotinia sclerotiorum (whole organism)
In short: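 S. sclerotiorum clone #33 mycelial plugs were grown 4 days in minimal medium at 22 ± 1 °C, shaken at 120 rpm under constant light. Compound (0.050 or 0.10 mM final, in CH₃CN 0.5% v/v) was added, then brassinin (0.05 mM final) 10 min later. Samples taken over time were extracted with EtOAc, brassinin was measured by HPLC-DAD, and brassinin half-life was compared with brassinin-only cultures.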

Sclerotinia sclerotiorum [2] = assay: Antifungal activity against Sclerotina sclerotiorum assessed as growth inhibition at 0.10 mM after 48 hrs; type: functional
In short: (§1)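 S. sclerotiorum clone #33 radial growth assay: mycelial plugs (4 mm, from 3-day-old PDA plates) placed upside down in wells of minimal medium containing compound diluted from 50 mM DMSO stock. Medium-only controls contained 1% DMSO. […] Run in triplicate, at least three times.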

Sclerotinia sclerotiorum [3] = assay: Antifungal activity against Sclerotina sclerotiorum assessed as growth inhibition at 0.30 mM after 48 hrs; type: functional; in short: as §1
Sclerotinia sclerotiorum [4] = assay: Antifungal activity against Sclerotina sclerotiorum assessed as growth inhibition at 0.01 mM after 48 hrs; type: functional
Sclerotinia sclerotiorum [5] = assay: Inhibition of Sclerotina sclerotiorums brassinin glucosyl transferase assessed as specific activity at 0.60 mM
In short: (§2)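 Crude cell-free homogenate from clone #33 grown 7 days in PDB, induced with camalexin (0.05 mM final, 24 h). Mycelia were ground in ice-cold 50 mM Tris-HCl pH 8.0 buffer and centrifuged at 58,545g for 40 min. Inhibitor (from DMSO) was preincubated 30 min at room temperature with extract and UDPG (0.3 mM final). Brassinin (0.3 mM) was added, then 60 min incubation, EtOAc extraction and HPLC quantification of glucosylbrassinin. Protein measured by Bradford. Relative activity = specific activity vs brassinin-only control. Triplicate.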

Sclerotinia sclerotiorum [6] = assay: Inhibition of Sclerotina sclerotiorums brassinin glucosyl transferase assessed as specific activity at 0.30 mM; in short: as §2
Sclerotinia sclerotiorum [7] = assay: Inhibition of Sclerotina sclerotiorums brassinin glucosyl transferase assessed as percent relative activity in relative to brassinin at 0.60 mM; parameters: scale not given: the % may be the effect or the level left; in short: as §2
[8] = Metabolic stability assessed as half life in Sclerotina sclerotiorum at 0.10 mM; type: ADME, organism-based; conditions: sclerotinia sclerotiorum, Sclerotinia sclerotiorum (whole organism)
In short: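 Four-day-old mycelial cultures in minimal medium (22 °C, 120 rpm, constant light) received inhibitor (0.050 or 0.10 mM final, in CH₃CN at 0.5% v/v). After 10 min, brassinin (0.05 mM final) was added. Samples were withdrawn over time, EtOAc-extracted and analysed by HPLC-DAD for remaining brassinin. Half-life of brassinin was compared with brassinin-only cultures. An uninoculated medium control was included.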

Sclerotinia sclerotiorum [9] = assay: Antifungal activity against Sclerotina sclerotiorum assessed as growth inhibition at 0.05 mM after 48 hrs; type: functional; in short: as §1
Sclerotinia sclerotiorum [10] = assay: Inhibition of Sclerotina sclerotiorums brassinin glucosyl transferase assessed as percent relative activity in relative to brassinin at 0.30 mM; parameters: scale not given: the % may be the effect or the level left; in short: as §2
Sclerotinia sclerotiorum [11] = assay: Antifungal activity against Sclerotina sclerotiorum assessed as growth inhibition at 0.50 mM after 48 hrs; type: functional; in short: as §1
[12] = Metabolic stability assessed as half life in Sclerotina sclerotiorum at 0.03 mM; type: ADME, organism-based; conditions: sclerotinia sclerotiorum, Sclerotinia sclerotiorum (whole organism)
[13] = Metabolic stability assessed as half life in Sclerotina sclerotiorum at less than 0.01 mM; type: ADME, organism-based; conditions: sclerotinia sclerotiorum, Sclerotinia sclerotiorum (whole organism)

SMILES | Activity (10^-10.mol/mg/min) (Sclerotinia sclerotiorum [5]) | Activity (10^-10.mol/mg/min) (Sclerotinia sclerotiorum [6]) | Activity (Sclerotinia sclerotiorum [7]) [%] | half-life at 100 µM [8] [min] | Activity (Sclerotinia sclerotiorum [10]) [%] | half-life at 30 µM [12] [min] | half-life [13] [min] | half-life [1] [min] | inhibition at 100 µM (Sclerotinia sclerotiorum [2]) [%] | inhibition at 300 µM (Sclerotinia sclerotiorum [3]) [%] | inhibition at 10 µM (Sclerotinia sclerotiorum [4]) [%] | inhibition at 50 µM (Sclerotinia sclerotiorum [9]) [%] | inhibition at 500 µM (Sclerotinia sclerotiorum [11]) [%] | Activity (Sclerotinia sclerotiorum [2]) | Activity (Sclerotinia sclerotiorum [3]) | Activity (Sclerotinia sclerotiorum [11])
CSC(=S)NCc1c[nH]c2ccccc12 [BRASSININ] |  |  |  |  |  |  |  | 540 | 37 | 100 |  |  |  |  |  | 
c1ccc(-c2c[nH]c3ccccc23)cc1 [3-PHENYLINDOLE] | 0.19 | 0.35 | 13 | 600 | 23 |  |  |  | 100 |  | 78 | 93 |  |  |  | 
Fc1ccc2[nH]cc(-c3nccs3)c2c1 [5-FLUOROCAMALEXIN] | 0.72 | 0.81 | 48 |  | 54 |  |  |  | 70 | 85 |  | 61 |  |  |  | 
Fc1cccc2[nH]cc(-c3ccccc3)c12 | 0.43 | 0.55 | 29 |  | 37 |  |  |  |  |  | 47 | 100 |  |  |  | 
c1ccc2[nH]c(-c3cscn3)nc2c1 [THIABENDAZOLE] |  |  |  |  |  |  |  |  | 86 |  |  |  | 93 |  |  | 
c1ccc(-c2coc3ccccc23)cc1 | 0.63 | 0.79 | 42 |  | 53 |  |  |  | 32 | 64 |  |  | 80 |  |  | 
COC(=O)c1cnn2ccc(OC)cc12 | 1.49 | 1.51 | 100 |  | 100 |  |  |  |  |  |  |  | 20 |  | inactive | 
c1ccc2c(-c3nccs3)c[nH]c2c1 [CAMALEXIN] | 0.84 | 0.95 | 56 |  | 63 |  |  |  | 100 |  |  | 81 |  |  |  | 
c1ccc(-c2cc3ccccc3[nH]2)cc1 | 0.59 | 0.59 | 39 |  | 39 |  |  |  |  |  |  |  |  |  |  | 
CC(=O)Nc1cnc2ccccc2c1 | 1.53 | 1.58 | 100 |  | 100 |  |  |  |  |  |  |  |  |  |  | inactive
Fc1ccc2c(-c3ccccc3)c[nH]c2c1 [6-FLUORO-3-PHENYLINDOLE] | 0.2 | 0.34 | 13 | 600 | 23 |  |  |  | 93 |  | 65 | 87 |  |  |  | 
Fc1ccc2c(-c3nccs3)c[nH]c2c1 | 1 | 0.97 | 63 |  | 66 |  |  |  |  |  |  |  |  |  |  | 

Further lines, with some results ahead:

Activity (10^-10.mol/mg/min) (Sclerotinia sclerotiorum [5]) | Activity (10^-10.mol/mg/min) (Sclerotinia sclerotiorum [6]) | Activity (Sclerotinia sclerotiorum [7]) [%] | half-life at 100 µM [8] [min] | Activity (Sclerotinia sclerotiorum [10]) [%] | half-life at 30 µM [12] [min] | half-life [13] [min] | SMILES | half-life [1] [min] | inhibition at 100 µM (Sclerotinia sclerotiorum [2]) [%] | inhibition at 300 µM (Sclerotinia sclerotiorum [3]) [%] | inhibition at 10 µM (Sclerotinia sclerotiorum [4]) [%] | inhibition at 50 µM (Sclerotinia sclerotiorum [9]) [%] | inhibition at 500 µM (Sclerotinia sclerotiorum [11]) [%] | Activity (Sclerotinia sclerotiorum [2]) | Activity (Sclerotinia sclerotiorum [3]) | Activity (Sclerotinia sclerotiorum [11])
0.75 | 1.02 | 50 |  | 68 |  |  | CSC(=S)NCc1c[nH]c2ncccc12 |  |  | 28 |  |  | 65 | inactive |  | 
0.43 | 0.64 | 29 |  | 43 | 360 |  | CSC(=S)NCc1cc2ccccc2o1 |  | 32 | 100 |  |  |  |  |  | 
0.55 | 0.75 | 37 | 540 | 50 |  |  | CSC(=S)NCc1coc2ccccc12 |  |  | 23 |  |  | 45 | inactive |  | 
0.41 | 0.63 | 27 |  | 42 |  | 120 | CSC(=S)NCc1cc2ccccc2[nH]1 [ISOBRASSININ] |  | 48 | 100 |  |  |  |  |  | 
1.12 | 1.22 | 75 |  | 81 |  |  | CSC(=S)NCc1csc2ccccc12 |  | 10 | 63 |  |  | 89 |  |  | 
1.48 | 1.47 | 99 |  | 98 |  |  | COc1ccn2ncc(CNC(=S)SC)c2c1 |  |  |  |  |  |  |  |  | 
